The record followed here is ChEMBL document CHEMBL1134318, “Design, synthesis, and biological characterization of bivalent 1-methyl-1,2,5,6-tetrahydropyridyl-1,2,5-thiadiazole derivatives as selective muscarinic agonists” (J Med Chem, 2001).

In brackets after ≈: the same amount, converted by molar mass. Bounds are passed on as bounds.

Series [1] concerns the target T1, Muscarinic acetylcholine receptor M1 (Homo sapiens, UniProt P11229).
T1 sequence (P11229 whole entry): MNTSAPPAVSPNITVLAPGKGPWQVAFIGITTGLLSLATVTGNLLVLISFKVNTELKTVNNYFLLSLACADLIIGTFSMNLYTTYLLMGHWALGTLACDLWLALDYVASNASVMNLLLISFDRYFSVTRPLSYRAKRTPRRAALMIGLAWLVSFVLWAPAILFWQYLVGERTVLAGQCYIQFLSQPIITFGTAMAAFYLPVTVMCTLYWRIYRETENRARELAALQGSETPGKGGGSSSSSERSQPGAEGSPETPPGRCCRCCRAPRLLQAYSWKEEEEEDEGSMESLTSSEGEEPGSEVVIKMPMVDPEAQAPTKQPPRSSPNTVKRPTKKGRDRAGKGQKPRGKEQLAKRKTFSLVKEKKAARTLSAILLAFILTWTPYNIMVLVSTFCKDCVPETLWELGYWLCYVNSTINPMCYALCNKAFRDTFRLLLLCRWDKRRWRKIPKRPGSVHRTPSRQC
Briefly: (§1) Binding affinity towards M1 muscarinic receptor expressed in A9 L cells by displacing [3H](R)-QNB radioligand. It counts as cell-based, L929. The method, boiled down: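 Competition binding on A9 L cell membrane homogenates (human M1) with 0.1 nM [3H]-(R)-QNB and 14 test-ligand concentrations, 0.01 nM to 3 mM. Buffer 25 mM sodium phosphate pH 7.4 with 5 mM MgCl2, 2 h at room temperature.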

Series [2] concerns the target T2, Muscarinic acetylcholine receptor M1 (Homo sapiens) (UniProt P11229).
T2 sequence (whole entry): T1 sequence (P11229 whole entry)
Nature of the series: Agonist activity at M1 receptor coupled to phosphoinositide metabolism at 100 uM expressed as percent stimulation above basal levels relative to carbachol response. Format: functional. The method, boiled down: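 Stably transfected A9 L cells (and/or NIH 3T3) expressing human M1 receptor; agonist-stimulated accumulation of [3H]-inositol phosphates measured at 100 µM test ligand. […] Mean (SEM) of two to five assays per compound.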

The target in series [3] is T3, Muscarinic acetylcholine receptor M5 (Homo sapiens) (UniProt P08912).
T3 sequence (whole entry): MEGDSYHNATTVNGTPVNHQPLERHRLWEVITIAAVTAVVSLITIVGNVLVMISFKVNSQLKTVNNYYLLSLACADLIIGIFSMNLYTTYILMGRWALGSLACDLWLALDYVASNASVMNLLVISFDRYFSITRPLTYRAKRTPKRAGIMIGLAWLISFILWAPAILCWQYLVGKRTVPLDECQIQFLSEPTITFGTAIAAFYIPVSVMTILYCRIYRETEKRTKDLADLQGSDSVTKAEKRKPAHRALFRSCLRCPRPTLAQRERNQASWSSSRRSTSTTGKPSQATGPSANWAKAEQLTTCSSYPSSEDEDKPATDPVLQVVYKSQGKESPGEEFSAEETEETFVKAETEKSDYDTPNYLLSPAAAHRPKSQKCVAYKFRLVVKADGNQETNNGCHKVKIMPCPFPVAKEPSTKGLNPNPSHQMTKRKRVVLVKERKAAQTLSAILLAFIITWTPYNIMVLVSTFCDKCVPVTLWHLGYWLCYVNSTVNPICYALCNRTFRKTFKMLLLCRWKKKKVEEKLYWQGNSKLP
Nature of the series: Maximal level of stimulation as a percentage above basal levels. It counts as functional.

In series [4] the target is T1, Muscarinic acetylcholine receptor M1. Briefly: Agonistic activity against M1 muscarinic receptor expressed in A9 L cells. It counts as functional, cell-based, A9L.
The target is the same in series [5]. The description is as §1.
Series [6] in a line: Solubility in Kreb-Heinsleit buffer. Format: physicochemical.
Series [7] can be described thus: Solubility in deionized water. It counts as physicochemical. The following applies: read-out: S.
Series [8] concerns the target T1, Muscarinic acetylcholine receptor M1. Nature of the series: Agonistic activity against M1 muscarinic receptor expressed in NIH 3T3 cells. It counts as functional, cell-based, NIH3T3.
Series [9] concerns the target T4, Muscarinic acetylcholine receptor M4 (Homo sapiens, UniProt P08173).
T4 sequence (P08173 whole entry): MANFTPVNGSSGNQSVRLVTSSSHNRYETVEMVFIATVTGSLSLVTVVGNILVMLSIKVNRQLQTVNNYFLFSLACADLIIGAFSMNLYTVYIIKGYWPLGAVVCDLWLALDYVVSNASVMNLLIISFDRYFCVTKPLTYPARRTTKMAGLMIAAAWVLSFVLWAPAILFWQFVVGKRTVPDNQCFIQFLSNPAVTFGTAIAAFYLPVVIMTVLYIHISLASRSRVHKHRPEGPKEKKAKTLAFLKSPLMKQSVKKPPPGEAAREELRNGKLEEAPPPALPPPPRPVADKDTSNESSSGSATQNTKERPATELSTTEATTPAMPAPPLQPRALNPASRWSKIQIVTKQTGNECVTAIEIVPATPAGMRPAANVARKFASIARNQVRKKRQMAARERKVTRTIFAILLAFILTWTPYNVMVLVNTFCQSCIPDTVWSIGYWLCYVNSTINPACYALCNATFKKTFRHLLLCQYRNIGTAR
Briefly: Agonist activity against M4 muscarinic receptor expressed in RBL-2H3 Mast cells. Format: functional, cell-based. The method, boiled down:
(§2)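 RBL-2H3 mast cell subclone stably transfected with human M4 receptor (>1 × 10^5 receptors/cell). Agonist action read as degranulation, i.e. hexosaminidase released into the supernatant, following earlier M1 methods. Dose-response data fit to a one-site stimulation model for Smax and EC50.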

Series [10] is described as follows: Maximum release of beta-hexosaminidase was determined as a measure of degranulation. It counts as functional. Set-up: reference not given here. The method, boiled down:
as §2

Series [11] concerns the target T2, Muscarinic acetylcholine receptor M1 (Homo sapiens). The following applies: at 100 µM.
In series [12] the target is T4, Muscarinic acetylcholine receptor M4. Briefly: Agonist activity against human M4 muscarinic receptor expressed in RBL-2H3 Mast cells. It counts as functional, cell-based. The essentials: as §2

In series [1], `CN1CCC=C(c2nsnc2OCCOCCOc2nsnc2C2=CCCN(C)C2)C1` had a Ki of 4.9 nM. Further, in series [2], the Stimulation was less than 10%.

For `CC(=O)OCC[N+](C)(C)C`, the Smax in [3] is 99%.

In series [4], `CN1CCC=C(c2nsnc2SCCCCSc2nsnc2C2=CCCN(C)C2)C1` yielded an EC50 of 570 nM. The compound further showed an inhibition constant (Ki) in series [5] of 0.93 nM.

`CN1CCC=C(c2nsnc2OCCOCCOCCOCCOc2nsnc2C2=CCCN(C)C2)C1`: the solubility in series [6] is 0.02 mg/mL (≈ 0.0362 mM); in series [7], greater than 1000 mg/mL. In addition, the EC50 in series [8] is 290 nM; in series [9] it was 5.2 nM. Besides, in [3], the Smax is -3.7%. The compound further came in with a Max release in [10] of 43%. In addition, the PI metabolism in [11] stood at 56%.

For the compound `CN1CCC=C(c2nsnc2OCCCCCCOc2nsnc2C2=CCCN(C)C2)C1`, the 50% effective concentration (EC50) in [9] was greater than 100000 nM. This compound had a Max release in series [10] of 3%. Further, the PI metabolism in series [11] was found to be 18%.

As to `CN1CCC=C(c2nsnc2SCCCCCCCCCCCSc2nsnc2C2=CCCN(C)C2)C1`, the 50% effective concentration (EC50) in [4] was 1500 nM; in [9], 4.7 nM. Also, the affinity in [5] corresponds to a Ki of 0.57 nM. The Max release in series [10] came to 29%.

The compound `CN1CCC=C(c2nsnc2SCCCSc2nsnc2C2=CCCN(C)C2)C1` had a concentration giving a half-maximal response (EC50) in series [4] of 350 nM. Further, the affinity in series [5], expressed as Ki, was 1.2 nM.

Consider `CN1CCC=C(c2nsnc2OCCCCCCCCCCOc2nsnc2C2=CCCN(C)C2)C1`, for which the solubility in series [6] is 0.004 mg/mL (≈ 0.00751 mM); in [7] it was 25 mg/mL (≈ 46.9 mM). In [9], this compound came in with an EC50 of 1100 nM. The compound also had a Max release in [10] of 24%. For the same compound, the PI metabolism in [11] was 76%.

The compound `CN1CCC=C(c2nsnc2OCCOCCOCCOCCOCCOCCOc2nsnc2C2=CCCN(C)C2)C1` showed a Ki in series [5] of 1.9 nM. The PI metabolism in series [11] was less than 10%.

On to `CN1CCC=C(c2nsnc2OCCCCCCCCCOc2nsnc2C2=CCCN(C)C2)C1`, for which, in [5], the Ki is 0.84 nM. The compound also registered a half-maximal effective concentration (EC50) in [9] of 20000 nM. Moreover, in [10], the Max release stood at 61%. Also, the PI metabolism in [11] was 27%.

Consider `CN1CCC=C(c2nsnc2OCCCCCCCCCCCCOc2nsnc2C2=CCCN(C)C2)C1`, for which the values for the solubility in series [6] and in series [7] were 0.0017 mg/mL (≈ 0.00303 mM) and 20 mg/mL (≈ 35.7 mM), respectively. In [5], this compound gave an inhibition constant Ki of 1.6 nM. This compound also yielded a 50% effective concentration (EC50) in series [9] of 1.4 nM. The same compound showed a Max release in series [10] of 57%. Further, the PI metabolism in [11] is 84%.

Regarding `CN1CCC=C(c2nsnc2SCCCCCCSc2nsnc2C2=CCCN(C)C2)C1`, the EC50 in series [4] is 590 nM. The compound also registered a Ki in [5] of 0.87 nM.

For the compound `CN1CCC=C(c2nsnc2OCCCCOc2nsnc2C2=CCCN(C)C2)C1`, the PI metabolism in series [11] stood at 21%.

As to `CCCCCCOc1nsnc1C1=CCCN(C)C1`, the PI metabolism in series [11] was 47%.

As for `CN1CCC=C(c2nsnc2SCCCCCCCCCCCCSc2nsnc2C2=CCCN(C)C2)C1`, the half-maximal effective concentration (EC50) in series [4] stood at 13000 nM; in [9] it was 1 nM. For the same compound, in series [5], the Ki worked out at 0.69 nM. For the same compound, the Max release in [10] stood at 54%.

In the case of `CN1CCC=C(c2nsnc2OCCOCCOCCOc2nsnc2C2=CCCN(C)C2)C1`, the PI metabolism in series [11] is less than 10%.

Take `CN1CCC=C(c2nsnc2OCCCOc2nsnc2C2=CCCN(C)C2)C1`: the PI metabolism in [11] turned out to be 21%.

Consider `CN1CCC=C(c2nsnc2OCCCCCCCCOc2nsnc2C2=CCCN(C)C2)C1`, for which, in [9], the concentration giving a half-maximal response (EC50) is greater than 100000 nM. For the same compound, the Max release in [10] stood at 1%. Moreover, the PI metabolism in series [11] was determined as 8.2%.

With `CN1CCC=C(c2nsnc2SCCCCCCCCCCSc2nsnc2C2=CCCN(C)C2)C1`, the results for the half-maximal effective concentration (EC50) in series [4] and in [9] were 2100 nM and 0.6 nM, respectively. Besides, in [5], affinity was put at a Ki of 0.32 nM. This compound also gave a Max release in series [10] of 61%.

In turn, `CN1CCC=C(c2nsnc2SCCCCCSc2nsnc2C2=CCCN(C)C2)C1` had an EC50 in [4] of 79 nM. The Ki in series [5] came out at 14 nM.

Regarding `CN1CCC=C(c2nsnc2SCCSc2nsnc2C2=CCCN(C)C2)C1`, the EC50 in series [4] is 440 nM. This compound came in with an inhibition constant Ki in series [5] of 20 nM.

`CN1CCC=C(c2nsnc2OCCCCCCCOc2nsnc2C2=CCCN(C)C2)C1`: the 50% effective concentration (EC50) in series [9] is greater than 100000 nM. Also, in [10], the Max release was 4%. Besides, the PI metabolism in series [11] is -3%.

As for `C[N+](C)(C)CCOC(N)=O`, in series [3], the Smax came to 110%. In [10], this compound yielded a Max release of 87%.

`CN1CCC=C(c2nsnc2OCCOCCOCCOCCOCCOc2nsnc2C2=CCCN(C)C2)C1` gave an inhibition constant Ki in series [5] of 1.5 nM. Moreover, in [11], the PI metabolism was less than 10%.

With `CN1CCC=C(c2nsnc2SCCCCCCCCCSc2nsnc2C2=CCCN(C)C2)C1`, the EC50 in [4] turned out to be 120 nM. The same compound came in with an inhibition constant Ki in series [5] of 17 nM.

As to `CN1CCC=C(c2nsnc2OCCOc2nsnc2C2=CCCN(C)C2)C1`, the Stimulation in [2] was found to be 50%. The midpoint of the response in series [12], the EC50, lay at 3900 nM. This compound gave a Max release in [10] of 39%.

Consider `CN1CCC=C(c2nsnc2SCCCCCCCCSc2nsnc2C2=CCCN(C)C2)C1`, for which, in series [4], it took 920 nM to reach a half-maximal effect (EC50). Moreover, in [5], the affinity, expressed as Ki, was 5 nM.

Compound `CN1CCC=C(c2nsnc2SCCCCCCCSc2nsnc2C2=CCCN(C)C2)C1` showed an EC50 in series [4] of 180 nM. Moreover, the Ki in [5] was 7.6 nM.

For `CN1CCC=C(c2nsnc2OCCCCCOc2nsnc2C2=CCCN(C)C2)C1`, the PI metabolism in series [11] is -1%.
